Measured values published in ChEMBL document CHEMBL4261639, “Cell-Active Small Molecule Inhibitors of the DNA-Damage Repair Enzyme Poly(ADP-ribose) Glycohydrolase (PARG): Discovery and Optimization of Orally Bioavailable Quinazolinedione Sulfonamides” (J Med Chem, 2018).

Tests used:
[1] = biological target: T1, Poly(ADP-ribose) glycohydrolase (Homo sapiens, UniProt Q86W56); assay: Inhibition of human full length PARG using Bt-NAD ribosylated PARP1 substrate after 10 mins by TR-FRET assay
[2] = biological target: T1, Poly(ADP-ribose) glycohydrolase; assay: Inhibition of PARG in human HeLa cells assessed as induction of MMS-induced PAR chains preincubated for 1 hr followed by MMS addition and measured after 1 hr by Alexofluor 488-conjugated secondary antibody and Hoechst 33342 staining based assay; format: cell-based
Summary of the method: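 Acute (1 h) cell-based proof-of-mechanism assay measuring persistence of PAR chains, i.e. blockade of PARG-mediated PAR degradation, across a dose range. EC50 values are means of at least 4 independent measurements, with standard deviations.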

[3] = Clearance in human liver microsomes

T1 sequence (Q86W56 whole entry): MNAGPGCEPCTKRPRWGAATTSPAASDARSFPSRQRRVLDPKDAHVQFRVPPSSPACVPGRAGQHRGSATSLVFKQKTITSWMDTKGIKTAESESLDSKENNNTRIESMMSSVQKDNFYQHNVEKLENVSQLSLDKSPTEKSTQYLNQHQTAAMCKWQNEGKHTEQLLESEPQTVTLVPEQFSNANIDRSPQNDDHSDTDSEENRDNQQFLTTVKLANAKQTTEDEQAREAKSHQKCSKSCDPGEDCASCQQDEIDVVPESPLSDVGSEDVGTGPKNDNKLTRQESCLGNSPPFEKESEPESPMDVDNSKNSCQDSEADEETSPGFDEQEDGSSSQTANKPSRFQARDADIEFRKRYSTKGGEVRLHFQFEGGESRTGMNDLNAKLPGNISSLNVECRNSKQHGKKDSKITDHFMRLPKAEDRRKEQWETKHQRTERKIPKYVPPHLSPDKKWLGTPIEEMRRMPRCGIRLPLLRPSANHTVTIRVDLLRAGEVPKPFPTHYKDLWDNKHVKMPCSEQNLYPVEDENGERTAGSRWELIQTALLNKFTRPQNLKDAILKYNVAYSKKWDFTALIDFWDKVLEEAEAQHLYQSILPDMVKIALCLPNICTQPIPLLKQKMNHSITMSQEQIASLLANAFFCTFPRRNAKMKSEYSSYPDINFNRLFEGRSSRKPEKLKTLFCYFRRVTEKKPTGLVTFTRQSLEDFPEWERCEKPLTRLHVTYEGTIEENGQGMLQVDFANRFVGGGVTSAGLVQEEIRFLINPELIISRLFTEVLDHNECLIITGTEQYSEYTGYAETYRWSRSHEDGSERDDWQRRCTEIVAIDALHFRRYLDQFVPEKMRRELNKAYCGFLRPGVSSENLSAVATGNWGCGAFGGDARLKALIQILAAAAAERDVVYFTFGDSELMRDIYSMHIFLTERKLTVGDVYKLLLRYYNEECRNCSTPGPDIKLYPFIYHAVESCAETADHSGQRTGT

| Structure (SMILES) | EC50 [1] | EC50 [2] | microsomal CLint [3] |
| --- | --- | --- | --- |
| O=c1[nH]c2ccc(S(=O)(=O)NC3CC3)cc2c2ccccc12 | 50 µM |  |  |
| CCNS(=O)(=O)c1ccc2c(c1)c(=O)n(CC)c(=O)n2CC | 140 µM |  |  |
| Cn1c(=O)n(Cc2nccs2)c(=O)c2cc(S(=O)(=O)NC3(C)CC3)ccc21 | 13 µM |  |  |
| N#CC1(NS(=O)(=O)c2ccc3c(c2)C(=O)c2ccccc2C3=O)CC1 | 3.3 µM | 19 µM |  |
| Cn1nnnc1Cn1c(=O)c2cc(S(=O)(=O)NC3(C)CC3)ccc2n(C)c1=O | 3 µM |  |  |
| CCn1c(=O)c2cc(S(=O)(=O)NC3(C#N)CC3)ccc2n(CC)c1=O | 1.8 µM | 5.6 µM |  |
| Cn1cncc1Cn1c(=O)c2cc(S(=O)(=O)NC3(C)CC3)ccc2n(C)c1=O | 3.3 µM |  |  |
| Cn1c(=O)c2cc(S(=O)(=O)NC3(C)CC3)ccc2n(CC#N)c1=O | 2.8 µM | 8.9 µM |  |
| Cn1c(=O)c2cc(S(=O)(=O)NC3(C)CC3)ccc2n(Cc2ccc(F)cc2)c1=O | 0.53 µM |  |  |
| Cn1c(=O)n(CC2CCCCC2)c(=O)c2cc(S(=O)(=O)NC3(C)CC3)ccc21 | > 150 µM |  |  |
| Cn1c(=O)n(Cc2cnc[nH]2)c(=O)c2cc(S(=O)(=O)NC3(C)CC3)ccc21 | 4 µM |  |  |
| Cn1c(=O)c2cc(S(=O)(=O)NC3(C)CC3)ccc2n(Cc2cccnc2)c1=O | 1.3 µM |  |  |
| Cn1c(=O)n(Cc2ccccn2)c(=O)c2cc(S(=O)(=O)NC3(C)CC3)ccc21 | 16 µM |  |  |
| Cn1cc(Cn2c(=O)c3cc(S(=O)(=O)NC4(C)CC4)ccc3n(CC3CC3)c2=O)cn1 | 0.029 µM | 0.056 µM | 81 µL/min/mg |
| CCn1cc(Cn2c(=O)c3cc(S(=O)(=O)NC4(C)CC4)ccc3n(C)c2=O)cn1 | 0.45 µM |  |  |
| O=C1c2ccccc2C(=O)c2cc(S(=O)(=O)NCC3CC3)ccc21 | 24 µM |  |  |
| Cc1nnc(Cn2c(=O)c3cc(S(=O)(=O)NC4(C)CC4)ccc3n(C)c2=O)o1 | 1.8 µM |  |  |
| NC(=O)CCNS(=O)(=O)c1ccc2c(c1)C(=O)c1ccccc1C2=O | > 150 µM |  |  |
| Cc1nnc(Cn2c(=O)c3cc(S(=O)(=O)NC4(C)CC4)ccc3n(C)c2=O)s1 | 0.47 µM |  |  |
| Cn1c(=O)n(Cc2csnn2)c(=O)c2cc(S(=O)(=O)NC3(C)CC3)ccc21 | 2.7 µM |  |  |
| Cn1c(=O)c2cc(S(=O)(=O)NC(C)(C)C)ccc2n(C)c1=O | 110 µM |  |  |
| C#CCn1c(=O)c2cc(S(=O)(=O)NC3(C)CC3)ccc2n(C)c1=O | 3 µM |  |  |
| Cc1cc(Cn2c(=O)c3cc(S(=O)(=O)NC4(C)CC4)ccc3n(C)c2=O)on1 | 0.47 µM |  |  |

| Structure (SMILES) | EC50 [1] | EC50 [2] | microsomal CLint [3] |
| --- | --- | --- | --- |
| CNS(=O)(=O)c1ccc2c(c1)C(=O)c1ccccc1C2=O | > 30 µM |  |  |
| Cn1c(=O)n(Cc2ccns2)c(=O)c2cc(S(=O)(=O)NC3(C)CC3)ccc21 | 2.3 µM |  |  |
| Cc1cc(Cn2c(=O)c3cc(S(=O)(=O)NC4(C)CC4)ccc3n(C)c2=O)[nH]n1 | 3.2 µM |  |  |
| CN(C)CCn1c(=O)n(C)c(=O)c2cc(S(=O)(=O)NC3(C)CC3)ccc21 | 2 µM | 6.4 µM |  |
| Cn1c(=O)n(Cc2cncs2)c(=O)c2cc(S(=O)(=O)NC3(C)CC3)ccc21 | 1.2 µM |  |  |
| Cn1c(=O)c2cc(S(=O)(=O)NC3(C)CC3)ccc2n(Cc2ccccc2F)c1=O | 1.4 µM |  |  |
| Cn1nccc1Cn1c(=O)n(C)c(=O)c2cc(S(=O)(=O)NC3(C)CC3)ccc21 | 1.2 µM |  |  |
| Cn1cnnc1Cn1c(=O)c2cc(S(=O)(=O)NC3(C)CC3)ccc2n(C)c1=O | 3.1 µM |  |  |
| Cn1c(=O)n(Cc2ccsc2)c(=O)c2cc(S(=O)(=O)NC3(C)CC3)ccc21 | 20 µM |  |  |
| COc1ccc(Cn2c(=O)n(C)c(=O)c3cc(S(=O)(=O)NC4(C)CC4)ccc32)cc1 | 0.45 µM |  |  |
| CCn1c(=O)n(Cc2cnn(C)c2)c(=O)c2cc(S(=O)(=O)NC3(C)CC3)ccc21 |  |  | 35 µL/min/mg |
| CCn1c(=O)c2cc(S(=O)(=O)NC3(C)CC3)ccc2n(CC)c1=O | 1.5 µM | 1.1 µM |  |
| Cc1nc(C)c(Cn2c(=O)n(Cc3cnn(C)c3)c(=O)c3cc(S(=O)(=O)NC4(C)CC4)ccc32)s1 | 0.006 µM | 0.02 µM | 97 µL/min/mg |
| Cn1c(=O)n(CC(=O)c2ccccc2)c(=O)c2cc(S(=O)(=O)NC3(C)CC3)ccc21 | 1.6 µM |  |  |
| Cn1c(=O)c2cc(S(=O)(=O)NC3(C)CC3)ccc2n(CC2CCCCC2)c1=O | 0.56 µM | 2.7 µM |  |
| Cn1c(=O)n(CC2COC2)c(=O)c2cc(S(=O)(=O)NC3(C)CC3)ccc21 | 7 µM |  |  |
| Cn1c(=O)n(Cc2cnn(CC#N)c2)c(=O)c2cc(S(=O)(=O)NC3(C)CC3)ccc21 | 0.37 µM |  |  |
| Cc1nc(C)c(Cn2c(=O)c3cc(S(=O)(=O)NC4(C)CC4)ccc3n(C)c2=O)s1 | 0.91 µM |  |  |
| COCCNS(=O)(=O)c1ccc2c(c1)C(=O)c1ccccc1C2=O | > 150 µM |  |  |
| CC1(NS(=O)(=O)c2ccc3c(c2)C(=O)c2ccccc2C3=O)CC1 | 6 µM | 6.6 µM |  |
| CCn1c(=O)n(C)c(=O)c2cc(S(=O)(=O)NC3(C)CC3)ccc21 | 1.3 µM | 3.6 µM |  |
| Cn1c(=O)n(Cc2cocn2)c(=O)c2cc(S(=O)(=O)NC3(C)CC3)ccc21 | 21 µM |  |  |
| Cc1nc(C)c(Cn2c(=O)n(C)c(=O)c3cc(S(=O)(=O)NC4(C)CC4)ccc32)s1 | 0.18 µM |  |  |

| Structure (SMILES) | EC50 [1] | EC50 [2] | microsomal CLint [3] |
| --- | --- | --- | --- |
| COc1ccccc1Cn1c(=O)n(C)c(=O)c2cc(S(=O)(=O)NC3(C)CC3)ccc21 | 3.2 µM |  |  |
| Cn1c(=O)n(CC2CC2)c(=O)c2cc(S(=O)(=O)NC3(C)CC3)ccc21 | 4.6 µM |  |  |
| C#CCn1c(=O)n(C)c(=O)c2cc(S(=O)(=O)NC3(C)CC3)ccc21 | 0.71 µM | 0.25 µM |  |
| Cc1cc(Cn2c(=O)c3cc(S(=O)(=O)NC4(C)CC4)ccc3n(C)c2=O)no1 | 5.2 µM |  |  |
| Cn1c(=O)c2cc(S(=O)(=O)NC3(C)CC3)ccc2n(Cc2ccncc2)c1=O | 2.4 µM |  |  |
| Cn1c(=O)n(Cc2ccccc2)c(=O)c2cc(S(=O)(=O)NC3(C)CC3)ccc21 | 26 µM |  |  |
| Cn1c(=O)n(Cc2cccnc2)c(=O)c2cc(S(=O)(=O)NC3(C)CC3)ccc21 | 2.5 µM |  |  |
| Cn1c(=O)n(Cc2cn[nH]c2)c(=O)c2cc(S(=O)(=O)NC3(C)CC3)ccc21 | 0.38 µM |  |  |
| O=C1c2ccccc2C(=O)c2cc(S(=O)(=O)NC3CC3)ccc21 | 13 µM | 22 µM |  |
| N#CCCNS(=O)(=O)c1ccc2c(c1)C(=O)c1ccccc1C2=O | 88 µM |  |  |
| Cc1noc(C)c1Cn1c(=O)c2cc(S(=O)(=O)NC3(C)CC3)ccc2n(C)c1=O | 0.62 µM |  |  |
| CCNS(=O)(=O)c1ccc2c(c1)C(=O)c1ccccc1C2=O | 110 µM |  |  |
| NC(=O)CNS(=O)(=O)c1ccc2c(c1)C(=O)c1ccccc1C2=O | > 150 µM |  |  |
| Cn1c(=O)n(CC#N)c(=O)c2cc(S(=O)(=O)NC3(C)CC3)ccc21 | 1.1 µM |  |  |
| O=C1c2ccccc2C(=O)c2cc(S(=O)(=O)NCCO)ccc21 | > 150 µM |  |  |
| Cc1nc(-c2ccccc2)c(Cn2c(=O)c3cc(S(=O)(=O)NC4(C)CC4)ccc3n(C)c2=O)s1 | 12 µM |  |  |
| Cn1c(=O)c2cc(S(=O)(=O)NC3CC3)ccc2n(C)c1=O | 11 µM |  |  |
| Cn1nccc1Cn1c(=O)c2cc(S(=O)(=O)NC3(C)CC3)ccc2n(C)c1=O | 4.1 µM |  |  |
| Cn1c(=O)c2cc(S(=O)(=O)NC3(C)CC3)ccc2n(Cc2cccc(F)c2)c1=O | 1.6 µM |  |  |
| Cn1c(=O)n(-c2ccccc2)c(=O)c2cc(S(=O)(=O)NC3(C)CC3)ccc21 | 23 µM |  |  |
| COCCn1c(=O)n(C)c(=O)c2cc(S(=O)(=O)NC3(C)CC3)ccc21 | 1.1 µM | 6.1 µM |  |
| C#CCn1c(=O)n(Cc2cnn(C)c2)c(=O)c2cc(S(=O)(=O)NC3(C)CC3)ccc21 | 0.052 µM | 0.13 µM | 42 µL/min/mg |
| Cn1c(=O)n(Cc2ccoc2)c(=O)c2cc(S(=O)(=O)NC3(C)CC3)ccc21 | 6 µM |  |  |

| Structure (SMILES) | EC50 [1] | EC50 [2] | microsomal CLint [3] |
| --- | --- | --- | --- |
| Cc1noc(Cn2c(=O)c3cc(S(=O)(=O)NC4(C)CC4)ccc3n(C)c2=O)n1 | 5 µM |  |  |
| Cc1nc(Cn2c(=O)c3cc(S(=O)(=O)NC4(C)CC4)ccc3n(C)c2=O)cs1 | 10 µM |  |  |
| Cn1c(=O)c2cc(S(=O)(=O)NC3(C)CC3)ccc2n(Cc2ccccn2)c1=O | 5.8 µM |  |  |
| Cc1nnsc1Cn1c(=O)c2cc(S(=O)(=O)NC3(C)CC3)ccc2n(C)c1=O | 0.88 µM |  |  |
| CCNS(=O)(=O)c1ccc2c(c1)c(=O)n(C)c(=O)n2C | > 150 µM |  |  |
| Cn1c(=O)n(Cc2cnc(N)s2)c(=O)c2cc(S(=O)(=O)NC3(C)CC3)ccc21 | 0.48 µM |  |  |
| Cc1ncc(Cn2c(=O)c3cc(S(=O)(=O)NC4(C)CC4)ccc3n(C)c2=O)s1 | 0.48 µM |  |  |
| O=C1c2ccccc2C(=O)c2cc(S(=O)(=O)NC3CCC3)ccc21 | > 50 µM |  |  |
| Cn1c(=O)c2cc(S(=O)(=O)NC3(C)CC3)ccc2n(Cc2ccccc2)c1=O | 1.3 µM | 2.3 µM |  |
| Cc1cc(Cn2c(=O)n(C)c(=O)c3cc(S(=O)(=O)NC4(C)CC4)ccc32)n(C)n1 | 0.38 µM |  |  |
| Cn1c(=O)[nH]c2ccc(S(=O)(=O)NC3(C)CC3)cc2c1=O | 4 µM | 8.1 µM |  |
| Cc1nonc1Cn1c(=O)c2cc(S(=O)(=O)NC3(C)CC3)ccc2n(C)c1=O | 2.1 µM |  |  |
| Cn1c(=O)c2cc(S(=O)(=O)NC3(C#N)CC3)ccc2n(C)c1=O | 5 µM | 14 µM |  |
| COc1cccc(Cn2c(=O)n(C)c(=O)c3cc(S(=O)(=O)NC4(C)CC4)ccc32)c1 | 0.86 µM |  |  |
| Cn1c(=O)n(CC(=O)c2ccncc2)c(=O)c2cc(S(=O)(=O)NC3(C)CC3)ccc21 | 1.7 µM |  |  |
| CCn1c(=O)c2cc(S(=O)(=O)NC3(C)CC3)ccc2n(C)c1=O | 4 µM |  |  |
| Cn1ccc(Cn2c(=O)c3cc(S(=O)(=O)NC4(C)CC4)ccc3n(C)c2=O)n1 | 12 µM |  |  |
| Cn1c(=O)n(Cc2ccno2)c(=O)c2cc(S(=O)(=O)NC3(C)CC3)ccc21 | 1.2 µM |  |  |
| COCC(C)(C)NS(=O)(=O)c1ccc2c(c1)C(=O)c1ccccc1C2=O | > 150 µM |  |  |
| Cn1c(=O)n(Cc2ccncc2)c(=O)c2cc(S(=O)(=O)NC3(C)CC3)ccc21 | 8 µM |  |  |
| Cc1oncc1Cn1c(=O)c2cc(S(=O)(=O)NC3(C)CC3)ccc2n(C)c1=O | 0.77 µM |  |  |
| CCC(C)(C)NS(=O)(=O)c1ccc2c(c1)C(=O)c1ccccc1C2=O | 49 µM |  |  |
